Experimental data from ChEMBL document CHEMBL4024748, “Development of Potent Type I Protein Arginine Methyltransferase (PRMT) Inhibitors of Leukemia Cell Proliferation” (J Med Chem, 2017).
Each block holds one molecule with its values, some of them ahead of it. Calls of active or inactive are those of the source. The rule behind the calls is not given here.

Assays:
[1] = biological target: Protein arginine N-methyltransferase 1 (Rattus norvegicus, UniProt Q63009); test: Inhibition of rat His-tagged PRMT1 (11 to 353 residues) expressed in Escherichia coli BL21(DE3) using biotinylated H4 peptide (1 to 21 residues) as substrate preincubated for 15 mins followed by substrate addition measured after 60 mins in presence of [3H]SAM by microbeta counting method
Method in brief: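 Radiometric assay in modified Tris buffer. His6-rPRMT1(11–353) preincubated with compound 15 min at RT, then substrate and [3H]-SAM added. Reaction 60 min at RT, stopped with cold stop solution, transferred to Flashplate for 60 min, washed with water/0.1% Tween-20, counted on Microbeta. IC50 from curve fit.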

[2] = biological target: Protein arginine N-methyltransferase 1 (Rattus norvegicus) (UniProt Q63009); test: Inhibition of rat His-tagged PRMT1 (11 to 353 residues) expressed in Escherichia coli BL21(DE3) at 100 uM using biotinylated H4 peptide (1 to 21 residues) as substrate by TR-FRET assay
Method in brief: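 Single-point screen at 100 µM. His6-rPRMT1(11–353) expressed in E. coli BL21(DE3) and purified by Ni affinity then gel filtration. Biotinylated H4(1–21) methylated, then product detected with Eu-labelled anti-H4R3me2a antibody plus ULight-streptavidin by TR-FRET. Percent inhibition read.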

[3] = biological target: Protein arginine N-methyltransferase 1 (Rattus norvegicus) (UniProt Q63009); test: Binding affinity to rat His-tagged PRMT1 (11 to 353 residues) expressed in Escherichia coli BL21(DE3) at 200 uM by 1D 1H CPMG-NMR spectroscopic method
Method in brief: (§1)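 Rat PRMT1 (11–353), N-His6, expressed in E. coli BL21(DE3) with 0.4 mM IPTG at 16°C. Purified by Ni affinity and Superdex200. NMR used 5 µM PRMT1 in phosphate buffer pH 7.4 (20 mM NaH2PO4, 20 mM Na2HPO4, 100 mM NaCl) in D2O. Ligand at 200 µM in 5% DMSO-d6. CPMG run with 5, 2 and 1 µM PRMT1, plus STD.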

[4] = biological target: Protein arginine N-methyltransferase 1 (Rattus norvegicus) (UniProt Q63009); test: Binding affinity to rat His-tagged PRMT1 (11 to 353 residues) expressed in Escherichia coli BL21(DE3) at 200 uM by STD-NMR spectroscopic method; method in brief: as §1
MV4-11 [5] = test: Downregulation of HOXA9 mRNA levels in human MV4-11 cells up to 15 uM by qRT-PCR analysis; format: functional, cell-based
Method in brief: (§2)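 MV4-11 cells treated with compound. mRNA measured by SYBR Green qRT-PCR with B2M as internal control. Fold change from ΔΔCt. Samples run in triplicate, mean ± SD.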

[6] = biological target: Protein arginine N-methyltransferase 1 (Homo sapiens) (UniProt Q99873); test: Inhibition of PRMT1 in human MV411 cells assessed as reduction in arginine methylation after 48 hrs by Western blot analysis; format: cell-based
Method in brief: (§3)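 MV4-11 cells treated with compound for 48 h. ADMA, SDMA and H4R3me2a read by western blot. Blots blocked in 5% nonfat milk in PBST, primary antibodies overnight at 4°C, HRP anti-rabbit secondary at 1:10000 for 1 h.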

MV4-11 [7] = test: Downregulation of MEIS1 mRNA levels in human MV4-11 cells up to 15 uM by qRT-PCR analysis; format: functional, cell-based; method in brief: as §2
MV4-11 [8] = test: Cell cycle arrest in human MV4-11 cells assessed as accumulation at G1 phase at 1.67 to 15 uM after 72 hrs by propidium iodide staining-based flow cytometry; format: functional
Method in brief: (§4)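 MV4-11 cells in 6-well plates with compound or DMSO control, harvested at 72 h. Fixed overnight in 70% ethanol at 4°C, washed with PBS, stained 30 min at room temperature with propidium iodide/RNase buffer, analysed by flow cytometry. Mean ± SD of three replicates.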

MV4-11 [9] = test: Induction of apoptosis in human MV4-11 cells up to 15 uM after 96 hrs by annexin V-FITC/propidium iodide staining-based flow cytometric method; format: functional, cell-based
Method in brief: (§5)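 MV4-11 cells in 6-well plates with compound or DMSO control, harvested at 96 h. Stained with an Annexin V-FITC apoptosis detection kit and analysed by flow cytometry. Mean ± SD of three replicates.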

MV4-11 [10] = test: Cytotoxicity against human MV4-11 cells assessed as decrease in cell viability at 6.25 to 12.5 uM after 96 hrs by Cell-Titer Glo assay; format: functional, cell-based
Method in brief: (§6)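 Cells kept at 37°C, 5% CO2, exposed to compound or DMSO control for 96 h. Viability read by CellTiter-Glo luminescence after 2 min shaking to lyse and 10 min at room temperature. Triplicate wells, normalised to control cells. For long-term growth, log-phase seeding densities; cells counted and replated to the starting density with fresh compound on days 4 and 8.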

MV4-11 [11] = test: Downregulation of HOXA10 mRNA levels in human MV4-11 cells up to 15 uM by qRT-PCR analysis; format: functional, cell-based; method in brief: as §2
MV4-11 [12] = test: Upregulation of MNDA mRNA levels in human MV4-11 cells by qRT-PCR analysis; format: functional, cell-based
Method in brief: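 Treated MV4-11 cells analysed by SYBR Green qRT-PCR, with B2M as internal control. Fold change calculated by the ΔΔCt method. Samples run in triplicate and reported as mean ± SD.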

MV4-11 [13] = test: Antiproliferative activity against human MV4-11 cells assessed as decrease in cell viability at 0.1 to 1000 uM by Cell-Titer Glo assay; format: functional, cell-based; details: TDE = time-dependent effect; method in brief: as §6
RS4-11 = test: Cytotoxicity against human RS4:11 cells assessed as decrease in cell viability after 96 hrs by Cell-Titer Glo assay; format: functional, cell-based; method in brief: as §6
MV4-11 [14] = test: Cell cycle arrest in human MV4-11 cells assessed as accumulation at G1 phase after 72 hrs by propidium iodide staining-based flow cytometry; format: functional; method in brief: as §4
MV4-11 [15] = test: Induction of apoptosis in human MV4-11 cells after 96 hrs by annexin V-FITC/propidium iodide staining-based flow cytometric method; format: functional, cell-based; method in brief: as §5
RCH-ACV = test: Cytotoxicity against human RCH-ACV cells assessed as decrease in cell viability after 96 hrs by Cell-Titer Glo assay; format: functional, cell-based; method in brief: as §6
[16] = biological target: Protein arginine N-methyltransferase 1 (Homo sapiens) (UniProt Q99873); test: Inhibition of PRMT1 in human MV411 cells assessed as reduction in H4R3me2a levels after 48 hrs by Western blot analysis; format: cell-based; method in brief: as §3
[17] = biological target: Protein arginine N-methyltransferase 1 (Homo sapiens) (UniProt Q99873); test: Inhibition of PRMT1 in human MV411 cells assessed as reduction in ADMA levels after 48 hrs by Western blot analysis; format: cell-based; method in brief: as §3
MRC5 = test: Cytotoxicity against human MRC5 cells assessed as decrease in cell viability at 6.25 to 25 uM after 96 hrs by Cell-Titer Glo assay; format: cell-based; details: mrc5, 96 h
Method in brief: (§7)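 Normal HUV-EC-C, MRC-5 and RCTEC cells at 37°C, 5% CO2, given compound or DMSO control for 96 h. Viability by CellTiter-Glo luminescence after 2 min shaking and 10 min at room temperature. Triplicate wells, normalised to control cells.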

MV4-11 [18] = test: Downregulation of HOXA10 mRNA levels in human MV4-11 cells by qRT-PCR analysis; format: functional, cell-based; method in brief: as §2
[19] = biological target: Protein arginine N-methyltransferase 1 (Homo sapiens) (UniProt Q99873); test: Inhibition of PRMT1 in human MV411 cells assessed as increase in SDMA levels after 48 hrs by Western blot analysis; format: cell-based; method in brief: as §3
[20] = Cytotoxicity against human HUV-EC-C cells assessed as decrease in cell viability at 6.25 to 25 uM after 96 hrs by Cell-Titer Glo assay; format: cell-based; method in brief: as §7
REH = test: Cytotoxicity against human REH cells assessed as decrease in cell viability after 96 hrs by Cell-Titer Glo assay; format: functional, cell-based; method in brief: as §6
[21] = Cytotoxicity against human RCTEC cells assessed as decrease in cell viability at 6.25 to 25 uM after 96 hrs by Cell-Titer Glo assay; format: cell-based; method in brief: as §7
MV4-11 [22] = test: Antiproliferative activity against human MV4-11 cells assessed as decrease in cell viability measured at day 12 by Cell-Titer Glo assay; format: functional, cell-based; details: MV4-11, 288 h; method in brief: as §6
THP-1 = test: Cytotoxicity against human THP1 cells assessed as decrease in cell viability after 96 hrs by Cell-Titer Glo assay; format: functional, cell-based; method in brief: as §6
KMS-11 = test: Cytotoxicity against human KMS11 cells assessed as decrease in cell viability after 96 hrs by Cell-Titer Glo assay; format: functional, cell-based; method in brief: as §6
U-937 = test: Cytotoxicity against human U937 cells assessed as decrease in cell viability after 96 hrs by Cell-Titer Glo assay; format: functional, cell-based; method in brief: as §6
MV4-11 [23] = test: Downregulation of HOXA9 mRNA levels in human MV4-11 cells by qRT-PCR analysis; format: functional, cell-based; method in brief: as §2
MV4-11 [24] = test: Downregulation of MEIS1 mRNA levels in human MV4-11 cells by qRT-PCR analysis; format: functional, cell-based; method in brief: as §2
KOPN-8 = test: Cytotoxicity against human KOPN8 cells assessed as decrease in cell viability after 96 hrs by Cell-Titer Glo assay; format: functional, cell-based; method in brief: as §6

Sequence of Protein arginine N-methyltransferase 1 (Rattus norvegicus) (Q63009 whole entry, looked up, the tested form may be a part): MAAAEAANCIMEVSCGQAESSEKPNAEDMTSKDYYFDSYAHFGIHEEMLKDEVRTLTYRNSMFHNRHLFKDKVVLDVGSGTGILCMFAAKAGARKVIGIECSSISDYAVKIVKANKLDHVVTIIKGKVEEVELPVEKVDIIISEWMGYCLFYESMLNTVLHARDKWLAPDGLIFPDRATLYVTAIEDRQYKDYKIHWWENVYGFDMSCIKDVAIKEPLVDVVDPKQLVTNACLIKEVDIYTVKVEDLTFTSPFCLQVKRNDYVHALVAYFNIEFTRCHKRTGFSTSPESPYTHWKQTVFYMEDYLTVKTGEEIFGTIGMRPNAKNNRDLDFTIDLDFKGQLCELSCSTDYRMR
Sequence of Protein arginine N-methyltransferase 1 (Q63009 whole entry, the tested form may be a part): as the sequence (Q63009 whole entry, looked up, the tested form may be a part) above
Sequence of Protein arginine N-methyltransferase 1 (Homo sapiens) (Q99873 whole entry, looked up): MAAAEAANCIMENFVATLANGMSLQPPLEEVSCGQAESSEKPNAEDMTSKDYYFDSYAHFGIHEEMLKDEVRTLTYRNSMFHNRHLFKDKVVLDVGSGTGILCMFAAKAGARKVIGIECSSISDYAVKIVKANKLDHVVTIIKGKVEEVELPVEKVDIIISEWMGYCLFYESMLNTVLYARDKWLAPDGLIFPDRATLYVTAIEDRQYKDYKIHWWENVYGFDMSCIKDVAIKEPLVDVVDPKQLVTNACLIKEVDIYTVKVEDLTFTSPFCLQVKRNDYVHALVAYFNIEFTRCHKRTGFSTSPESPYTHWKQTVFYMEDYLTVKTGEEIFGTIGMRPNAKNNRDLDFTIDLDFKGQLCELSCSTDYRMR

IC50 [1]: > 50 µM
SMILES: CN(C)CCNC(=O)c1ccccc1Sc1ccccc1Cl

inhibition [2]: > 80%
SMILES: CCCNCc1cc(Br)cc(Br)c1OC

IC50 [1]: 0.71 µM
SMILES: CN(C)CCN(C)Cc1ccccc1Sc1ccccc1F

IC50 [1]: 54 µM
SMILES: CN(C)CCNCc1ccccc1Sc1ccccc1Cl

IC50 [1]: 3.6 µM
SMILES: CN(C)CCN(C)Cc1ccccc1Sc1ccccc1

IC50 [1]: 147 µM | inhibition [2]: > 80%
SMILES: c1ccc(COc2cccc(CNCC3CCNCC3)c2)cc1

IC50 [1]: 3 µM | Activity [3]: Active | Activity [4]: Active | inhibition [2]: > 80%
SMILES: CN(C)CCN(C)Cc1ccccc1Sc1cccc2ccccc12

SMILES: CCOC(=O)c1c2c3ccccc3c3ccccc3c2cc2[n+]1CCc1ccccc1-2
IC50 [1]: 53 µM | inhibition [2]: > 80%

inhibition [2]: > 80%
SMILES: COc1ccc(N(C(=O)C2CCCCC2)S(=O)(=O)c2ccccc2)cc1

IC50 [1]: 34 µM
SMILES: CN(C)CCNCc1ccccc1Sc1cccc2ccccc12

inhibition [6]: inactive | IC50 [1]: > 50 µM
SMILES: CN(C)CCNCc1ccccc1Sc1ccccc1
Activity (MV4-11 [5]): inactive | Activity (MV4-11 [7]): inactive | Activity (MV4-11 [8]): inactive | Activity (MV4-11 [9]): inactive | Activity (MV4-11 [10]): inactive | Activity (MV4-11 [11]): inactive

IC50 [1]: > 200 µM
SMILES: CN(C)CCNC(=O)c1ccccc1Sc1ccccc1F

IC50 [1]: 0.39 µM
SMILES: CN(C)CCN(C)Cc1ccccc1Sc1ccccc1Cl

inhibition [16]: Dose-dependent effect | inhibition [17]: Dose-dependent effect | inhibition [19]: Dose-dependent effect | IC50 [1]: 0.006 µM | IC50 (MV4-11 [22]): 1080 nM | Activity [3]: Active | Activity [4]: Active
SMILES: CNCCN(C)Cc1ccccc1Sc1ccccc1Cl
Activity (MV4-11 [12]): Active | Activity (MV4-11 [13]): Tde | Activity (RS4-11): Dose-dependent effect | Activity (MV4-11 [14]): Dose-dependent effect | Activity (MV4-11 [15]): Dose-dependent effect | Activity (RCH-ACV): Dose-dependent effect | Activity (MRC5): Non-Toxic | Activity (MV4-11 [18]): Dose-dependent effect | Activity (MV4-11 [10]): Active | Activity [20]: Non-Toxic | Activity (REH): Dose-dependent effect | Activity [21]: Non-Toxic | Activity (THP-1): Dose-dependent effect | Activity (KMS-11): Dose-dependent effect | Activity (U-937): Dose-dependent effect | Activity (MV4-11 [23]): Dose-dependent effect | Activity (MV4-11 [24]): Dose-dependent effect | Activity (KOPN-8): Dose-dependent effect

IC50 [1]: > 50 µM
SMILES: CN(C)CCNC(=O)c1ccccc1Sc1ccccc1

IC50 [1]: 49 µM | inhibition [2]: > 80%
SMILES: Cc1ccc(-c2cc(CC(=O)c3c(O)cc(O)cc3O)n[nH]2)cc1

IC50 [1]: 45 µM
SMILES: CN(C)CCNCc1ccccc1Sc1ccccc1F

IC50 [1]: > 200 µM
SMILES: CN(C)CCNC(=O)c1ccccc1Sc1cccc2ccccc12

IC50 [1]: 85 µM | inhibition [2]: > 80%
SMILES: C=CCOc1ccc(CNCCc2ccc(S(N)(=O)=O)cc2)cc1
